From PMC4502742 (Autophagy, 2015)
Non-standard residues stand in square brackets, D forms with d. No end group written: not given here. pS = N[C@@H](COP(=O)(O)O)C(=O)O

Tests used:
[1] = test system: B cells from MRL/lpr mice; test: Internalization and colocalization in purified B cells, confocal microscopy; format: cell-based, mouse; conditions: PBS-2% FCS
[2] = test system: chaperone-mediated autophagy (CMA) in NIH3T3 cells; test: CMA activity, KFERQ-PA-mCherry1 reporter; format: cell-based, mouse; conditions: NIH3T3, serum-free medium, 10 and 30 μM peptide, 12 h; N > 50 cells; Fig. 4
Outline: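 NIH3T3 cells stably expressing the photoactivable KFERQ-PA-mCherry1 reporter were photoactivated, then kept in serum-free medium to maximally activate CMA, with or without 10 or 30 μM test peptide for 12 h. Scrambled and unphosphorylated peptides served as controls. Nuclei were stained with DAPI. Fluorescent puncta per cell were counted in at least 50 cells. Results are mean + SEM; Student t test.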

[3] = target: HSPA8 (Bos taurus, UniProt P19120); test: HSPA8 ATPase activity; format: biochemical; conditions: HSPA8 500 nM without HSP40; 100 μM ATP; 3 h at 37°C; luminescence; 3 independent experiments; Fig. 1D
[4] = test system: MRL/lpr mice splenocytes; test: Intracellular localization in splenocytes after iv administration; format: in vivo, mouse; conditions: 1 h after iv administration; Fig. S5
Outline: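 MRL/lpr mice (10–12 wk old) received 100 μg Alexa Fluor 488-labeled peptide intravenously. Splenocytes taken 1 h after injection were incubated for 30 min at 37°C in complete RPMI with 100 nM LysoTracker Red DND-99 or 500 nM MitoTracker Deep Red FM. After washing in the same medium, they were imaged immediately by confocal microscopy.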

[5] = test system: CTSD/cathepsin D and CTSL/cathepsin L; test: Stability in artificial lysosomal fluid; format: in vitro ADME
[6] = Stability in matrices of isolated lysosomes; format: in vitro ADME; conditions: pH 4.2, 5.3, 7.2
Outline: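 Peptide stability was tested in artificial lysosomal fluid at pH 4.2, 5.3 and 7.2. The fluid was supplemented with CTSD plus CTSL or with matrix extracted from isolated lysosomes. Samples were analysed by analytical RP-HPLC at 220 nm using water + 0.1% TFA and acetonitrile + 0.08% TFA eluents. Degradation was judged from the remaining intact-peptide peak area at several time intervals.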

[7] = test system: chaperone-mediated autophagy (CMA) in NIH3T3 cells; test: CMA activity, KFERQ-PS-Dendra reporter, high-content microscopy; format: cell-based, mouse; conditions: 6 P140 concentrations, serum, starvation, paraquat 50 μM, > 700 cells, compared to an inactive P140 analog, Fig. S9
[8] = test system: lysosomes isolated from mouse liver; test: CMA in vitro: GAPDH binding and uptake by isolated lysosomes; format: biochemical
[9] = test system: CTSD; test: CTSD protein in purified B cells of treated mice, western immunoblotting; format: in vivo; conditions: MRL/lpr mice, 100 μg P140/mouse/injection once or 6 times at daily intervals; Fig. 5F
Outline: (§1)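 MRL/lpr mice (10–13 wk old, 3 per group) received 100 μg test peptide per injection. Dosing was either once, with cells taken 5 d later, or 6 times at daily intervals, with cells taken 1 d after the last injection. Purified B cells were immunoblotted and band intensity was expressed relative to β-ACTA. Ratios were normalized to untreated MRL/lpr mice and given as mean of 3 mice + SD; at least 2 independent experiments.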

[10] = test system: LAMP1; test: LAMP1 protein in purified B cells of treated mice, western immunoblotting; format: in vivo; conditions: MRL/lpr mice, 100 μg P140/mouse/injection once or 6 times at daily intervals; Fig. 5F
Outline: as §1

[11] = test system: LAMP2A; test: Lamp2a mRNA in purified B cells, qRT-PCR; format: in vivo, mouse; conditions: B cells of MRL/lpr mice; Fig. S13
[12] = test system: MRL/lpr lupus-prone mice; conditions: cited from earlier work
[13] = test system: lupus patients; conditions: phase II clinical trials; cited from earlier work
[14] = test system: HSPA8/HSC70/HSP73 chaperone; conditions: cited from earlier work
[15] = test system: major histocompatibility complex class II (MHCII) molecules; conditions: cited from earlier work
[16] = target: HSPA8 N-terminal fragment 1-386 (nucleotide binding domain) (human, UniProt P11142 1-386); test: ELISA
[17] = administered intravenously to MRL/lpr mice

Chain of HSPA8 (P19120 whole entry): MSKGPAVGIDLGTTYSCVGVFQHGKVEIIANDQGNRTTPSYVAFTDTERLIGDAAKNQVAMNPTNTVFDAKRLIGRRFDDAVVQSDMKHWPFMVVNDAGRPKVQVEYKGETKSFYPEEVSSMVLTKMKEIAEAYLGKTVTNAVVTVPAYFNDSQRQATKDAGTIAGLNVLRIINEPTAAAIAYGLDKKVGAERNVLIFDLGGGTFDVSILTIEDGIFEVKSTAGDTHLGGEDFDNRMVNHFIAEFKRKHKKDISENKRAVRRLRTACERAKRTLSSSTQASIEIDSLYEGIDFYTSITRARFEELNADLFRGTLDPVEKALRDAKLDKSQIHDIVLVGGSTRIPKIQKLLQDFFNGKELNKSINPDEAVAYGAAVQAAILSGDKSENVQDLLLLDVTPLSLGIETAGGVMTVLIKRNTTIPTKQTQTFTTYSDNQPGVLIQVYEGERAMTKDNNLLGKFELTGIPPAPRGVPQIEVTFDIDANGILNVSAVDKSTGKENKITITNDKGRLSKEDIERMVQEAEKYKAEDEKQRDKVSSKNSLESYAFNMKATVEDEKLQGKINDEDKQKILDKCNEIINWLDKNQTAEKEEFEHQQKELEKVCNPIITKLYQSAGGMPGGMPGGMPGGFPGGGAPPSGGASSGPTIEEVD
Chain of HSPA8 N-terminal fragment 1-386 (nucleotide binding domain) (P11142 1-386): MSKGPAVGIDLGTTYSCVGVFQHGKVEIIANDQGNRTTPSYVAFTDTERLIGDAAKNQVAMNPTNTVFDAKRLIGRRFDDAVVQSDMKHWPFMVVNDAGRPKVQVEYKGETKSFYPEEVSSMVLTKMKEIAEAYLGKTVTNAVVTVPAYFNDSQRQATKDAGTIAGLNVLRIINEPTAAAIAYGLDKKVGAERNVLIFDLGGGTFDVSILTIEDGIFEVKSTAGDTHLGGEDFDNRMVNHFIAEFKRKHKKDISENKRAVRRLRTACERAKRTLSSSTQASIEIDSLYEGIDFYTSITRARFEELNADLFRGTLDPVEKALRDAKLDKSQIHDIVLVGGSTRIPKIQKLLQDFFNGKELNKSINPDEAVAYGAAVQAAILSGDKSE

131–151: unphosphorylated (nonprotective) peptide 131–151 of SNRNP70/U1–70K (RIHMVYSKRSGKPRGYAFIEY; UniProt P08621 131-151, looked up, fragment) [reference compound]
colocalization with early endosomal marker EEA1, ex vivo ([1]; 10 μM Alexa Fluor 488-labeled peptide, 15 min at 37°C, Fig. 3B, S6B, C): colocalization with EEA1 was hardly seen | CMA activity, average number of fluorescent puncta per cell [2]: did not observe any changes in CMA activity

RIHMVYSKRpSGKPRGYAFIEY [P140]
endogenous HSPA8 ATPase activity [3]: effectively increase both the endogenous and HSP40-stimulated ATPase activities of HSPA8 in a peptide dose-dependent manner | entry pathway into B lymphocytes ([1]; B lymphocytes from 12-wk-old MRL/lpr mice, Alexa Fluor 488-labeled peptide 10 μM, 30 min at 37°C, confocal, Fig. 2A): endocytosed by a clathrin-dependent mechanism | localization by LysoTracker Red / MitoTracker Deep Red counterstaining [4]: accumulated into lysosomes | time for which the phosphoryl moiety was preserved ([5]; ALF, pH 4.2, 37°C, LC-MS, Fig. S8): about 2 h | dependence of stability on pH ([5]; pH 5.3 and 7.2 compared to 4.2, medium not given): more stable at higher pH (5.3 and 7.2 compared to 4.2) | stability over pH in CMA+ lysosomal extracts [6]: remains stable on a large range of pH | CMA activity, average number of fluorescent puncta per cell [2]: clearly diminished the average number of puncta per cell in a dose-dependent manner | CMA activity, average number of puncta per cell [7]: significantly diminish CMA activity in a peptide concentration-dependent manner | GAPDH associated with lysosomes, exogenous HSPA8 added ([8]; as above with exogenous HSPA8 in the incubation media, Fig. S10B): not even when exogenous HSPA8 was added | uptake of GAPDH by lysosomes ([8]; difference of GAPDH with and without protease inhibitors, Fig. S10C, D): did not significantly modify binding or uptake of GAPDH by CMA | GAPDH associated with lysosomes ([8]; lysosomes 75 μg protein pretreated with protease inhibitors, GAPDH 25 μg, 20 min at 37°C, pH 7.3, increasing peptide concentrations, immunoblot, Fig. S10A): did not modify the amount of GAPDH recovered in lysosomes | binding of GAPDH to lysosomes ([8]; lysosomes without protease inhibitors, Fig. S10C, D): did not significantly modify binding or uptake of GAPDH by CMA | CTSD expression in purified B cells [9]: highly significant reduction | LAMP1 expression in purified B cells [10]: A similar trend was observed for LAMP1 expression | Lamp2a mRNA level [11]: lack of change at the mRNA level | protective effect in lupus-prone mice ([12]; MRL/lpr mice): displays protective properties | MHCII expression ([12]; MRL/lpr mice, earlier work): decreases MHCII overexpression | signs of systemic autoimmunity (proteinuria, vasculitis, dermatitis, anti-DNA antibody production) ([12]; MRL/lpr mice, earlier work): attenuates biological and clinical signs of systemic autoimmunity | HSPA8 expression [12, 17]: decreases the HSPA8 overexpression observed in this murine strain | autophagy markers SQSTM1/p62 and LC3-II [12, 17]: increases the accumulation of the autophagy markers SQSTM1/p62 (sequestosome 1) and LC3-II | protective effect in lupus patients [13]: displays protective properties | binding to HSPA8 [14]: readily binds to HSPA8 | binding to MHCII molecules [15]: binds both the HSPA8/HSC70/HSP73 chaperone and major histocompatibility complex class II (MHCII) molecules

RIHMVYSKR[pS]GKPRGYAFIEY [P140 peptide (SNRNP70/U1-70K 131-151, phosphoserine 140)]
binding result [16]: binds
